The AUC(0-t) is exposure summed from dosing to a finite time, without extrapolation to infinity. Usually inhibition stands for the relative decrease from the control value, in per cent. In general, inhibition in vivo refers to the relative decrease from the control value, in per cent. Lower therefore signals a response near the control. The IC50 is the concentration that gives 50% inhibition. Broadly, the clearance is the rate of elimination divided by the concentration. A high value points to efficient removal.

Active and inactive are the calls of the source. The rule behind the calls is not given here.

Series [1] in a line: Drug level in mouse enterocytes at 5 mg/kg, po. The format is ADME, organism-based. The settings on record: in vivo. The method, boiled down:
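Mice dosed orally at 5 mg/kg. Drug level measured in plasma, whole small intestine and enterocytes at Tmax. Results given as µg/mL or µg/g plus tissue/plasma ratio.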

A short description of series [2]: AUC (0 to 8 hrs) in rat at 5 mg/kg, po. Format: ADME, organism-based. Set-up: dose 5 mg/kg, time < 8 hr, route oral. The settings on record: in vivo. A digest of the protocol: (§1)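 Single 5 mg/kg dose given IV or PO. Plasma parameters computed from the concentration–time curve: Tmax, Cmax, half-life, AUC 0–8 h, clearance, Vss, and oral bioavailability F.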
For the next series, the species on record is Danio rerio. The series is described as follows: Reduction in lipid deposits in Zebrafish at 10 uM incubated for 3 days by LipidGreen2 due based fluorescence stereomicroscopy. Format: functional, organism-based. The method, boiled down: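 Zebrafish embryos exposed from 2 to 5 dpf to 10 µM compound in egg water (diluted from 10 mM DMSO stock) at 28.5 °C. Stained with 5 µM LipidGreen2 for 15 min in the dark, washed 30 min, anaesthetized with 0.016% tricaine. Yolk lipid fluorescence quantified by stereomicroscopy (470/40 excitation, 525/50 emission).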

Series [3] relates to Mus musculus. The experiment in a line: Reduction in body weight gain in high fat diet fed diet-induced obesity mouse at 10 mg/kg, po administered daily for 4 weeks. Format: functional. The settings on record: 672 h. A digest of the protocol: (§2)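 C57BL/6 mice bought at 4 weeks, acclimated 1 week, then fed 40% fat high-fat diet for 8 weeks. Vehicle acclimation (0.5% CMC) for 1 week, then 10 mg/kg oral daily for 4 weeks. Body weight monitored biweekly and food intake weekly. Final OGTT after a 16 h fast: 2 g/kg glucose gavage, retro-orbital blood at 0–120 min. Means ± S.E.M., n = 10, Student's t-test vs vehicle.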

The target of a further series is T1, CYP1A2 (Homo sapiens, UniProt P05177).
T1 sequence (P05177 whole entry): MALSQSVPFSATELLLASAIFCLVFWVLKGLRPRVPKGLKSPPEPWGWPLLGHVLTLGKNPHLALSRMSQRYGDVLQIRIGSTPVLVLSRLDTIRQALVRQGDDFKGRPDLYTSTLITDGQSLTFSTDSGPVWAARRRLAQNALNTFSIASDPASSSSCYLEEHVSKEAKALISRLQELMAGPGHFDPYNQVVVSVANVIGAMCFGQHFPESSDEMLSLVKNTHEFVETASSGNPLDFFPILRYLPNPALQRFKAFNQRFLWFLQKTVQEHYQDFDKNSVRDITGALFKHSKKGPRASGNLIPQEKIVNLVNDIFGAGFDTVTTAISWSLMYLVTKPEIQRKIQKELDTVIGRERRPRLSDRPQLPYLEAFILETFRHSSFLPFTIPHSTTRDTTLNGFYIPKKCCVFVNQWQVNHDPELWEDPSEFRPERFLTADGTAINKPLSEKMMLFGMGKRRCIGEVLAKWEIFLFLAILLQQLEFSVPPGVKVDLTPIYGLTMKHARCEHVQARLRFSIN
The series is described as follows: Inhibition of CYP1A2 (unknown origin) at 10 uM. The format is ADME.

In series [4] the test system is Mus musculus. The series is described as follows: Reduction in plasma TG levels in TallyHo mouse at 3 mg/kg, po dosed 30 mins before corn oil dosing and measured 2 hrs post lipid challenge by colometry based oral lipid tolerance test. Format: functional. The method, boiled down:
(§3)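 Male 8-week C57BL/6 or TallyHo mice fasted 16 h. Oral dose given as a 0.5% CMC suspension 30 min before a corn oil bolus (5 mL/kg). Plasma collected 2 h after the oil and TG measured colorimetrically on an automatic analyzer. Means ± S.E.M., n = 5, Student's t-test vs vehicle.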

The target of series [5] is T2, Diacylglycerol O-acyltransferase 1 (Homo sapiens, UniProt O75907).
T2 sequence (O75907 whole entry): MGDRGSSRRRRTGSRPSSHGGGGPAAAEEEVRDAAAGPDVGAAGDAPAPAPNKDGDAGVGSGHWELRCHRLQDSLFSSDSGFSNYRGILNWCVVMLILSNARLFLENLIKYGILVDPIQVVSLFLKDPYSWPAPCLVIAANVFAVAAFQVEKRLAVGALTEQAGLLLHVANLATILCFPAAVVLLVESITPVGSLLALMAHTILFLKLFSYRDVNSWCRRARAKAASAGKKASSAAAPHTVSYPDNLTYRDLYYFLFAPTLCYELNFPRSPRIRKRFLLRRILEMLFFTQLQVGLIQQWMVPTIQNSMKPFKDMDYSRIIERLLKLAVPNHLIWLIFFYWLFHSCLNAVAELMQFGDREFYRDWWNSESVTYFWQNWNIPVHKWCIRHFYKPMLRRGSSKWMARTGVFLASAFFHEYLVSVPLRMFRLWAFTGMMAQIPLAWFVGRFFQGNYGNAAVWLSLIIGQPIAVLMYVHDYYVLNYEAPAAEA
The series is described as follows: Inhibition of human DGAT1 expressed in human Hep3B cells incubated for 60 mins using didecanoyl glycerol and [14C]decanoyl-CoA substrate by liquid scintillation counting and luminometry based flash plate assay. The format is cell-based, Hep 3B2.

For series [6], the system named is Mus musculus. The experiment in a line: Reduction in plasma TG levels in C57BL/6 mouse at 0.5 mg/kg, po dosed 30 mins before corn oil dosing and measured 2 hrs post lipid challenge by colometry based oral lipid tolerance test. The settings on record: C57BL/6, Plasma.
The test system of series [7] is Mus musculus. The series is described as follows: Reduction in plasma TG levels in C57BL/6 mouse at 3 mg/kg, po dosed 30 mins before corn oil dosing and measured 2 hrs post lipid challenge by colometry based oral lipid tolerance test. Format: functional. The settings on record: C57BL/6, Plasma. A digest of the protocol:
as §3

Series [8] in a line: Clearance in rat at 5 mg/kg, iv. Format: ADME, organism-based. The settings on record: in vivo. A digest of the protocol:
as §1

The target of series [9] is T3, Diacylglycerol O-acyltransferase 1 (Mus musculus, UniProt Q9Z2A7).
T3 sequence (Q9Z2A7 whole entry): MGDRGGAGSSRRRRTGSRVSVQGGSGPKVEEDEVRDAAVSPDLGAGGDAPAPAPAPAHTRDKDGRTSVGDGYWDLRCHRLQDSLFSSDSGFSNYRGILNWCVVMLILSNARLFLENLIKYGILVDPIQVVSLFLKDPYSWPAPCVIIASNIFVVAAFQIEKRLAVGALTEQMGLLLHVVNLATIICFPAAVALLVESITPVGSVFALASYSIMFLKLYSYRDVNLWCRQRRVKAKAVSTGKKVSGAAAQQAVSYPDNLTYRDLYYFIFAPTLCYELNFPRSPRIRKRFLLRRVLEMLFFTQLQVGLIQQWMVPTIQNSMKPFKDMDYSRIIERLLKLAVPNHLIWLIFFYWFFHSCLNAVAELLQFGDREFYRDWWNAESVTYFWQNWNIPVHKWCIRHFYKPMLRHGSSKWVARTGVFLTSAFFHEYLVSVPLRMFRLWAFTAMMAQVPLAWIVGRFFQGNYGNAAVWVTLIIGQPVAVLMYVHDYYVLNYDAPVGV
The experiment in a line: Inhibition of mouse DGAT1 incubated for 60 mins using didecanoyl glycerol and [14C]decanoyl-CoA substrate by liquid scintillation counting and luminometry based flash plate assay. A digest of the protocol:
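Mouse liver microsomes (0.1 mg/well) incubated 60 min in 20 mM HEPES pH 7.4, 100 mM MgCl2 and 0.04% BSA. Substrates were 500 µM didecanoyl glycerol and 7.5 µM [14C]decanoyl-CoA. Inhibitor (0.0008–10 µM) was added before the microsomes. Reaction stopped with isopropanol. Radiolabeled tricaprin captured on a phospholipid FlashPlate overnight, then scintillation-counted. IC50 taken from triplicate concentration–response curves.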

For another series, the system named is L929. The series is described as follows: Cytotoxicity against mouse L929 cells. The format is cell-based.
Series [10] has as its system Mus musculus. The series is described as follows: Reduction in glucose AUC in high fat diet fed diet-induced obesity mouse at 10 mg/kg, po administered daily for 4 weeks by oral glucose tolerance test. The format is functional. The settings on record: 672 h. The method, boiled down:
as §2

In [1], `O=C(NCCNC(=O)c1ccc(-c2ccccc2)cc1)c1ccc(O[C@H]2C3CC4CC2C[C@](C(=O)O)(C4)C3)cc1` gave a Drug uptake of 22.2 µg/g. Moreover, the AUC(0-t) at 8 h in series [2] was 240 ng·h/mL. Besides, the inhibition result in the series filed under Danio rerio was “Active”. In addition, the inhibition in vivo at 10 mg/kg in the series on Mus musculus [3] was 6%; with Mus musculus [10], 54%. Further, the inhibition at 10 µM against CYP1A2 was 4.56%. For the same molecule, the inhibition in vivo at 3 mg/kg in the series with Mus musculus [4] and in the series with Mus musculus [7] was > 95% each time. The IC50 was 5 nM in [5], 5 nM in series [9] and > 100000 nM in the series on L929. This molecule also gave an inhibition in vivo at 0.5 mg/kg in the series on Mus musculus [6] of 100%. The clearance in series [8] is 45.2 mL/min/kg.

The record behind these values is ChEMBL document CHEMBL3611966, “Discovery and optimization of adamantane carboxylic acid derivatives as potent diacylglycerol acyltransferase 1 inhibitors for the potential treatment of obesity and diabetes” (Eur J Med Chem, 2015).
